High-throughput results as filed in PubChem.
An excerpt weighted towards active compounds, which were near 1.9% of everything screened.
CHRM4 agonist: agonists of human muscarinic M4 receptor (CHRM4). AID 624127. P08173. activation, % at 3 µM. CHO-K1 hM4/Gqi5, Fluo-8 calcium fluorescence; vehicle 0%, full acetylcholine response 100%. hit rate 0.14% among 360,000;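 active = activation above the run mean over all test wells plus 3 SD, cut at about 32% in these data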;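 note: peak over basal fluorescence ratio per well then scaled between controls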
Target sequence (P08173 whole entry, looked up): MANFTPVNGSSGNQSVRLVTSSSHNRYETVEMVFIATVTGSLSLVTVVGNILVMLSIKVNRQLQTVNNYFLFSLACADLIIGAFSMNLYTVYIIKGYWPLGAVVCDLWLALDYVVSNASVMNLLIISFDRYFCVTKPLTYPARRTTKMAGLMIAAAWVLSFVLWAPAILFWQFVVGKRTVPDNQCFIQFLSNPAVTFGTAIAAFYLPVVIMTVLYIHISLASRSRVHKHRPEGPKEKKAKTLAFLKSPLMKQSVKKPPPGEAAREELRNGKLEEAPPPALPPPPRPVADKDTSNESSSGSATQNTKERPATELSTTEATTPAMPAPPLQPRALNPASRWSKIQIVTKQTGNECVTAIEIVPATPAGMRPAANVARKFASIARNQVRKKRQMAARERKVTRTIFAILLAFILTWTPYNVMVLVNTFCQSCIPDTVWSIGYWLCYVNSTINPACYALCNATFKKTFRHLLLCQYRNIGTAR
CHRM4 antagonist: antagonists of human muscarinic M4 receptor (CHRM4); AID 624125; CHO-hM4 cells, ACh EC80, Fluo-8 calcium fluorescence; P08173; hit rate 0.73% among 360,000; inhibition, % at 3 µM;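 active = inhibition above its plate's cutoff, the mean inhibition of sample wells plus 3 SD, cut at about 27% in these data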
M5 PAM: CHRM5 positive allosteric modulation; CHO-K1 hM5, Fluo-8 calcium, ACh EC20 PAM; 0% = ACh EC20, 100% = ACh EC100; AID 624038; activation, % at 3 µM; hit rate 0.3% among 360,000;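 active = activation above the run cutoff, the mean activation of all test compounds plus 3 SD, cut at about 18% in these data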
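Probe or stimulus: acetylcholine, EC20 level; Assay system: human M5 receptor in CHO-K1 cells; Schedule: compound preincubation 140 s before EC20 acetylcholine addition; Technique: intracellular calcium via Fluo-8 fluorescence; Dosing: single-point, 3 µM nominal; Read-out basis: percent activation from peak-over-basal fluorescence ratio, scaled EC20-to-EC100 acetylcholine; Repeats: one well per compound, no replicates.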
M5 ag: CHRM5 agonism in calcium assay; P08912; CHO-K1 hM5 cells, Fluo-8 calcium fluorescence; 0% DMSO wells, 100% maximal acetylcholine response; activation, % at 3 µM; hit rate 0.19% among 360,000;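 active = activation above the run's mean over test compounds plus 3 SD, cut at about 23% in these data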;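 note: signal is peak over basal fluorescence ratio across the kinetic read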
CHRM5 antagonist: blocks acetylcholine activation of human M5 receptor; P08912; CHO-hM5 cells, Fluo-8 calcium fluorescence, ACh EC80; inhibition, % at 3 µM; hit rate 0.59% among 360,000; AID 624040;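 active = inhibition above a per-plate cutoff, the mean of that plate's test compounds plus 3 SD, cut at about 27% in these data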
M4 PAM: positive allosteric modulators of human muscarinic M4 receptor; CHO-K1 hM4/Gqi5, Fluo-8 calcium fluorescence, ACh EC20; 0% = ACh EC20, 100% = maximal ACh; activation, % at 3 µM; hit rate 0.4% among 360,000; AID 624126;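 active = activation above its plate's cutoff, the mean activation of sample wells plus 3 SD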
Each line names hits and unclear results; the compound was inactive in the other large screens; ! = repeats disagree.

CC1CCCCN1C(=O)CSc1nnc(-c2ccco2)n1CC1CCCO1 (stereo unspecified)	M4 PAM 30
O=C(O)c1ccc(NS(=O)(=O)c2ccc(Cl)c(C(=O)Nc3ccccc3)c2)cc1	none
COc1ccc(NC(=O)N2CCCC(c3ccccc3)C2)cc1 (stereo unspecified)	none
Cc1c(C(=O)NCc2ccc(C(F)(F)F)cc2)sc(=O)n1Cc1cccc(F)c1	CHRM4 agonist 54, CHRM4 antagonist 30, M5 ag 50, CHRM5 antagonist 32
CCC(Cc1ccccc1)OC(=O)c1ccccc1C(=O)O (stereo unspecified)	none
Cn1c(=O)c2[nH]c(C3CCCC3)nc2n(C)c1=O	CHRM4 antagonist 101.1
CCOc1cc(/C=C2\SC(=S)N(Nc3ccccc3)C2=O)ccc1O	none
CCOC(=O)[C@]12CCC=C1N(Cc1cccc3ccccc13)C(=O)[C@H](CC(=O)NCC13CC4CC(CC(C4)C1)C3)C2	none
CCC1Cc2[nH]c(=S)[nH]c(=O)c2C(c2ccc(F)cc2)O1 (stereo unspecified)	none
S=c1[nH]nc(Cc2ccccc2)n1Cc1ccco1	CHRM4 antagonist 68.1, CHRM5 antagonist 32.8
COc1ccc(-c2ccc(C(=O)Nc3cccc(F)c3)c3occc23)c(C)c1	none
O=c1oc2cc(O)ccc2cc1S(=O)(=O)c1ccccc1	none
COC[C@H]1CCCN1c1ccc2c(c1)O[C@@H](COCc1ccccc1)CN([C@H](C)c1ccccc1)S2(=O)=O	none
O=C(NCC(c1ccco1)N1CCCCC1)c1ccc(S(=O)(=O)Nc2ccccc2)cc1 (stereo unspecified)	none
CC(NC(=O)/C(C#N)=C/c1ccc(C(=O)O)cc1)c1ccccc1 (stereo unspecified)	none
O=C(CN1CCN(c2ccccn2)CC1)N1c2ccccc2Sc2ccc(C(F)(F)F)cc21	none
COc1ccc(C2CC3(CC(C)(C)NC(=S)N3)Oc3cc(O)cc(C)c32)cc1 (stereo unspecified)	none
CC1(c2ccc(OC(F)F)cc2)NC(=O)N(CC(=O)Nc2ccc3c(c2)OCO3)C1=O (stereo unspecified)	CHRM4 agonist 32.1, M5 ag 40.9
CCOC(=O)C1=C(CS(=O)(=O)c2ccc(C)cc2)NC(=O)NC1c1ccc(O)c(OC)c1 (stereo unspecified)	M5 PAM 20
NCCc1nnc(SCc2c(Cl)cccc2Cl)o1	none
CC1(Cc2ccc(C(F)(F)F)o2)C(=O)Nc2cc(-c3ccc(F)cc3F)ccc21 (stereo unspecified)	none
CC(=O)/C(C(=N)N1CCN(C(c2ccccc2)c2ccccc2)CC1)=C(\C)O	CHRM4 antagonist 91, CHRM5 antagonist 83
CN1C(CC(=O)Nc2ccc(Cl)cc2Cl)c2ccccc2CC1(C)C (stereo unspecified)	CHRM4 antagonist 29
CC1CCCC(C)N1/N=C/c1ccc(N(C)C)cc1 (stereo unspecified)	none
Cc1cc(C)cc(NC(=O)c2nnn(Cc3cc(C)ccc3C)c2N)c1	CHRM4 agonist 32.4, M5 ag 28.1
COc1ccccc1Cc1nc(-c2ccncc2)no1	none
CC(=O)c1cc2c(cc1NS(=O)(=O)c1ccccc1)OCO2	CHRM4 antagonist 30
CCNc1nc(CN2CCCCC2)nc2scc(-c3ccccc3)c12	CHRM4 antagonist 27
CC1CCCN(c2nc3ccsc3c(=O)s2)C1 (stereo unspecified)	CHRM4 antagonist 28
COc1ccc(C(C)=O)cc1CN1C(=O)NC(c2ccccc2)(c2ccccc2)C1=O	none
CCCCCCCc1nc2sc3c(c2c(=O)n1N)CC(C)(C)OC3	none
CC(C)(C)NC(=O)CSCc1ccc(Br)cc1	none
COc1ccccc1OCC(O)CN1CCN(CC(=O)Nc2c(C)cccc2C)CC1 (stereo unspecified)	CHRM4 antagonist 28!
FC(F)(F)c1cc(-c2ccccc2)nc(N2CCCCCC2)n1	none
O=C1C=C(c2cccc(CO)c2)C[C@@H](c2ccc3c(c2)OCO3)C1	none
Cc1ccccc1OCCCN1C(=O)C(=O)c2cccc(C)c21	M5 ag 25.7
COc1ccc(C(C)(O)c2nc(-c3cccc(NC(C)=O)c3)cs2)cc1 (stereo unspecified)	none
COCCNC(=O)c1cccc(OC2CCN(Cc3ccc(C(=O)OC)cc3)CC2)c1	CHRM4 antagonist 60
COc1ccc(S(=O)(=O)Nc2c(C(=O)O)[nH]c3ccc(OC)cc23)cc1	none
COc1ccccc1Nc1nc2ccccc2n1C	CHRM4 antagonist 43.9
Cc1cc(C(=O)Nc2c[nH]c(=O)[nH]c2=O)ccc1[N+](=O)[O-]	none
Nc1nc2ccccc2n1S(=O)(=O)c1ccc(Cl)cc1	CHRM4 antagonist 52, CHRM5 antagonist 40
CCOC(=O)CN1C(=O)CSc2ccccc21	CHRM4 antagonist 32.9
Cc1c(N2C(=O)CSC2c2ccccc2)c(=O)n(-c2ccccc2)n1C (stereo unspecified)	none
COc1ccc(C2CC(=O)CCN2S(=O)(=O)c2ccc(C)cc2)cc1 (stereo unspecified)	none
O=C(CCNC(=O)c1ccc(Br)cc1)NCc1ccco1	none
COCC(=O)N(Cc1cc2ccc(C)cc2[nH]c1=O)c1cccc(C)c1	none
CN(C)c1ccc(/C=C2\Oc3ccc(C#Cc4cccc(N)c4)cc3C2=O)cc1	CHRM4 agonist 96.4, M5 ag 67.0, CHRM5 antagonist 33.3
O=C1NC[C@@H](CCCCN2C[C@H](Cc3ccccc3)N(CC3CCCCC3)C(=O)C2=O)N(CC2CCCCC2)C1=O	CHRM4 agonist 59
CC(=O)Nc1cc(S(=O)(=O)C(F)(F)F)ccc1Cl	M5 PAM 19
Cc1ccsc1C(=O)NNC(=O)CCN1CCN(c2ccccc2)CC1	M4 PAM 22.9
O=C(Nc1ccc(N2CCN(c3ccc(C(F)(F)F)cn3)CC2)nc1)c1cccs1	none
CC(=O)Nc1sc(C)c(C)c1C(=O)OCC(=O)N(CC(C)C)C1CCS(=O)(=O)C1 (stereo unspecified)	M4 PAM 22.8
O=C1NC(=O)C(c2ccccc2)(c2ccccn2)N1 (stereo unspecified)	none
O=C(CN1C(=O)COc2ccccc21)NCc1ccc(C(=O)O)cc1	CHRM4 antagonist 28
COC(=O)CC1=Nc2ccccc2NC(=O)C1	none
Cc1cc(/C=C\c2ccc3cc(N(C)C)ccc3[n+]2C)c(C)n1-c1ccccc1	CHRM4 antagonist 45, CHRM5 antagonist 40
CCOC(=O)C1(CCOc2ccccc2)CCN(Cc2ccc(O)c(OCC)c2)CC1	CHRM5 antagonist 31
COC(=O)c1[nH]c2ccc(F)cc2c1NS(=O)(=O)c1ccc(OC)cc1	CHRM4 antagonist 29.4
CCN(CC)c1nc(C=Cc2ccc(N(C)C)cc2)c2nccnc2n1	CHRM4 antagonist 41, M5 ag 31, CHRM5 antagonist 50
Cc1cc2oc(C(=O)NCc3ccccc3)cc(=O)c2cc1C	CHRM4 antagonist 98.0, CHRM5 antagonist 96.8
COc1ccc(CNC(=O)C(c2ccco2)N(C(=O)c2ccccn2)c2ccccc2)cc1 (stereo unspecified)	none
